Columns and labels:
[1] = Drug degradation in human SKBR3 cells at 50 uM after 4 hrs by HPLC method; type: ADME, cell-based, SK-BR-3; conditions: read-out: Drug degradation
Method in brief: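 About 15,000 trypsinised SKBR-3 cells were resuspended with 50 μM (final) conjugate in serum-free medium at 37 °C, one sample per time point (0 min–48 h). Cells were lysed with chilled acetonitrile, sonicated and centrifuged, and the supernatant was cleaned on Sep-Pak. Intact-conjugate peak area was measured by C18 reversed-phase HPLC and expressed relative to time zero. Each time point was run in triplicate.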

[2] = Antiproliferative activity against human MCF7 cells after 72 hrs by CellTiter-Glo assay; type: functional, cell-based; conditions: MCF7, 72 h
Method in brief: (§1)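 Cells were kept at 37 °C, 5% CO2. 10,000 cells per well were dosed with serial dilutions in serum-free medium. Luminescence was read by CellTiter-Glo and IC50 taken from the dose-response curve. Each experiment was run three times (SD).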

[3] = Drug uptake in nucleus of human SKBR3 cells at 5 uM after 4 hrs by DAPI staining based confocal microscopic method; type: ADME, cell-based; conditions: sk-br-3, 4 h
Method in brief: (§2)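 SKBR-3 cells were seeded for 24 h, then exposed to 5 μM at 37 °C for 30 min, 4 h or 24 h. Cells were PBS-washed, fixed in methanol at −20 °C for 5 min and mounted with DAPI.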

[4] = Drug uptake in cytoplasm of human SKBR3 cells at 5 uM after 4 hrs by DAPI staining based confocal microscopic method; type: ADME, cell-based; conditions: sk-br-3, 4 h; method in brief: as §2
[5] = Drug uptake in cytoplasm of human SKBR3 cells at 5 uM after 24 hrs by DAPI staining based confocal microscopic method; type: ADME, cell-based; conditions: sk-br-3, 24 h; method in brief: as §2
[6] = Drug uptake in nucleus of human SKBR3 cells at 5 uM after 30 mins by DAPI staining based confocal microscopic method; type: ADME, cell-based; conditions: sk-br-3, 0.5 h; method in brief: as §2
[7] = Drug uptake in human MCF7 cells at 5 uM after 24 hrs by DAPI staining based confocal microscopic method; type: ADME, cell-based; conditions: mcf7, 24 h
[8] = target: T1, Receptor tyrosine-protein kinase erbB-2 (Homo sapiens, UniProt P04626); assay: Binding affinity to HER2 extracellular domain (unknown origin) by SPR assay
T1 sequence (P04626 whole entry, the tested form may be a part): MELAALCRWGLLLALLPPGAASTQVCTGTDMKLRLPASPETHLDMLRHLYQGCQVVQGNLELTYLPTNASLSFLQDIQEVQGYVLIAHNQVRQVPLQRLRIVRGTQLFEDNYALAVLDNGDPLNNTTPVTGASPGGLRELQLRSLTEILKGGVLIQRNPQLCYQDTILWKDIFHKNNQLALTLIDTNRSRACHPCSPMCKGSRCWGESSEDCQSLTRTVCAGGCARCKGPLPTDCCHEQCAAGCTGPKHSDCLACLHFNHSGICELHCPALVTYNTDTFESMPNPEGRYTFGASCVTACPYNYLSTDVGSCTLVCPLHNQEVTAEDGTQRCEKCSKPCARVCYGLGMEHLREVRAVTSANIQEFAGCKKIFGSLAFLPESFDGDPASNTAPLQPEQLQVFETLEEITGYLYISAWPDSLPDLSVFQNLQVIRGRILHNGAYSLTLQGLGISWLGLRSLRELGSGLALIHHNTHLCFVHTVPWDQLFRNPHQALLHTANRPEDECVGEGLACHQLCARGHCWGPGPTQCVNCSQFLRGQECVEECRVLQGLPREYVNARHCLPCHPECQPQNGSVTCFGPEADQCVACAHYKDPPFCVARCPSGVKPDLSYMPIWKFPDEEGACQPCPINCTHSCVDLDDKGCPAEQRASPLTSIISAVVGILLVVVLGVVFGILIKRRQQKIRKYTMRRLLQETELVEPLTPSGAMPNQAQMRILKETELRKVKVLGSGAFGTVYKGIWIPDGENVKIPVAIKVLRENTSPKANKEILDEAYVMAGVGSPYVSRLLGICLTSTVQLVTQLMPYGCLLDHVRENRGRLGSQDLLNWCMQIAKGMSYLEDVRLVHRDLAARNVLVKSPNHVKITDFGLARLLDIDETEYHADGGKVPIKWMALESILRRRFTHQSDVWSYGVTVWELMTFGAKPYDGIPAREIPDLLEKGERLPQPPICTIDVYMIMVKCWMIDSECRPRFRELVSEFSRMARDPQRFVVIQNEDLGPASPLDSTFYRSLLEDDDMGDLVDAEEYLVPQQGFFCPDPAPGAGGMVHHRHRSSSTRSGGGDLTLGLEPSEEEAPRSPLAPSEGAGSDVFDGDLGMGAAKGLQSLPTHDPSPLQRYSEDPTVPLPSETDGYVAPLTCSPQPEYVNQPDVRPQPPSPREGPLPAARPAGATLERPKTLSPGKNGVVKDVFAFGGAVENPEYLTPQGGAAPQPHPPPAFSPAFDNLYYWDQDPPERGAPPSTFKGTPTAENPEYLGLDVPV

[9] = Cell cycle arrest in human BT474 cells assessed as G2/M phase accumulation at 1 uM incubated for 1 hr followed by 24 hrs incubation in drug free medium by propidium iodide staining based flow cytometry; type: functional; conditions: BT-474
Method in brief: (§3)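 About 2 × 10⁵ BT-474 cells were exposed to 1 μM for 1 h, then kept 24 h in drug-free, serum-free medium. Cells were fixed in 70% ethanol (2 h, −20 °C) and stained with 100 μg/mL RNase plus 40 μg/mL propidium iodide (4 °C, 30 min). DNA content was read on 10,000 cells by FACS. Experiments were done in triplicate.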

[10] = Cell cycle arrest in human BT474 cells assessed as G0/G1 phase accumulation at 1 uM incubated for 1 hr followed by 24 hrs incubation in drug free medium by propidium iodide staining based flow cytometry; type: functional; conditions: BT-474; method in brief: as §3
[11] = Cell cycle arrest in human BT474 cells assessed as S phase accumulation at 1 uM incubated for 1 hr followed by 24 hrs incubation in drug free medium by propidium iodide staining based flow cytometry (reference value: 8.4 to 13.6%); type: functional; conditions: BT-474
Method in brief: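 About 2 × 10⁵ BT-474 cells exposed 1 h, then 24 h in drug-free, serum-free medium. Cells were fixed in 70% ethanol for 2 h at −20 °C, then stained with 100 μg/mL RNase plus 40 μg/mL propidium iodide for 30 min at 4 °C. DNA content was read by FACS (10,000 events). Triplicate.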

[12] = Antiproliferative activity against human MCF10A cells after 72 hrs by CellTiter-Glo assay; type: cell-based; conditions: MCF-10A
Method in brief: as §1, with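 “CO2. Media: RPMI-1640 (BT-474, MCF-7), EMEM (Calu-3), McCoy's (SKBR-3), DMEM (MCF-10A), each with 10% FBS, 1% pen-strep and 1% insulin.” for “CO2.”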

[13] = Antiproliferative activity against human Calu3 cells after 24 hrs by CellTiter-Glo assay; type: functional, cell-based; conditions: Calu-3, 24 h
Method in brief: (§4)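 10,000 cells per well, plated the day before treatment. Triplicate wells got serially diluted drug (0.001 to 100 μM) in serum-free medium at 37 °C. 1% SDS and 1% DMSO served as controls. After a PBS wash, CellTiter-Glo was added for about 20 min and luminescence read. IC50 came from the dose-response curve. Each experiment was run three times (SD).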

[14] = Drug uptake in human SKBR3 cells at 5 uM after 24 hrs by DAPI staining based confocal microscopic method; type: ADME, cell-based; conditions: sk-br-3, 24 h
Method in brief: (§5)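 SKBR-3 cells were seeded and treated 24 h later, then incubated at 37 °C for 30 min, 4 h or 24 h. Cells were fixed with methanol for 5 min at −20 °C and mounted in DAPI.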

[15] = Antiproliferative activity against human SKBR3 cells after 24 hrs by CellTiter-Glo assay; type: functional, cell-based; conditions: SK-BR-3, 24 h; method in brief: as §4
[16] = Drug uptake in cytoplasm of human SKBR3 cells at 5 uM after 30 mins by DAPI staining based confocal microscopic method; type: ADME, cell-based; conditions: sk-br-3, 0.5 h; method in brief: as §5
[17] = target: T1, Receptor tyrosine-protein kinase erbB-2; assay: Binding affinity to HER2 domain-4 (unknown origin) by SPR assay
[18] = Antiproliferative activity against human BT474 cells after 48 hrs by CellTiter-Glo assay; type: functional, cell-based; conditions: BT-474, 48 h; method in brief: as §4
[19] = Antiproliferative activity against human BT474 cells after 24 hrs by CellTiter-Glo assay; type: functional, cell-based; conditions: BT-474, 24 h; method in brief: as §4
[20] = Antiproliferative activity against human BT474 spheroids after 3 days by CellTiter-Glo assay; type: functional; conditions: BT-474, 72 h
Method in brief: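 They were treated at 0.001–10 μM for 3 days at 37 °C, with 1% SDS and 1% DMSO as controls. Viability was read by 3D CellTiter-Glo luminescence and IC50 taken from the log plot. Each experiment was run three times (SD).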

[21] = Antiproliferative activity against human Calu3 cells after 48 hrs by CellTiter-Glo assay; type: functional, cell-based; conditions: Calu-3, 48 h; method in brief: as §4
[22] = Drug uptake in human MCF7 cells at 5 uM after 30 mins by DAPI staining based confocal microscopic method; type: ADME, cell-based; conditions: mcf7, 0.5 h
Method in brief: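 MCF-7 cells were run like the SKBR-3 imaging: 37 °C for 30 min, 4 h or 24 h, methanol fixation at −20 °C, and DAPI mounting.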

COc1cccc2c1C(=O)c1c(O)c3c(c(O)c1C2=O)C[C@@](O)(C(=O)CO)C[C@@H]3O[C@H]1C[C@H](NC(=O)CCCC(=O)N[C@@H](CCCNC(=N)N)C(=O)N[C@@H](CC(=O)N[C@@H](Cc2ccccc2)C(=O)O)c2cccc3ccccc23)[C@H](O)[C@H](C)O1
metabolised at 4 h, 50 µM [1]: 50%
IC50 [2]: 0.8 µM
Drug uptake [3]: Active
Drug uptake [4]: Active
Drug uptake [5]: Active
Drug uptake [6]: Active
Drug uptake [7]: Active

N=C(N)NCCC[C@H](N)C(=O)N[C@@H](CC(=O)N[C@@H](Cc1ccccc1)C(=O)O)c1cccc2ccccc12
Kd [8]: 1 µM
Activity [9]: 23.6%
Activity [10]: 67%
Activity [11]: 5.7%
IC50 [12]: > 50 µM

COc1cccc2c1C(=O)c1c(O)c3c(c(O)c1C2=O)C[C@@](O)(C(=O)CO)C[C@@H]3O[C@H]1C[C@H](N)[C@H](O)[C@H](C)O1 [DOXORUBICIN]
IC50 [13]: 0.27 µM
Drug uptake [14]: Active
IC50 [15]: 0.034 µM
Drug uptake [3]: Active
Drug uptake [16]: Active
Kd [17]: 11000 µM
IC50 [18]: 0.041 µM
IC50 [19]: 0.053 µM
Drug uptake [6]: Active
IC50 [20]: 0.18 µM
Activity [11]: 3.7%
IC50 [21]: 0.11 µM
Drug uptake [22]: Active
IC50 [12]: 0.15 µM

From ChEMBL document CHEMBL3877285, “Design of a doxorubicin-peptidomimetic conjugate that targets HER2-positive cancer cells” (Eur J Med Chem, 2017)
